Experimental data from different studies.
Each line is one published result; the experiments were not run side by side.
SLC6A2: Sodium-dependent noradrenaline transporter (SLC6A2, Homo sapiens, UniProt P23975)
NPSR1: Neuropeptide S receptor (NPSR1, Homo sapiens, UniProt Q6W5P4)
NQO2: Ribosyldihydronicotinamide dehydrogenase [quinone] (NQO2, Homo sapiens, UniProt P16083)
MC4R: Melanocortin receptor 4 (MC4R, Homo sapiens, UniProt P32245)

| Structure (SMILES) | target | test | setting | quantity | result |
| --- | --- | --- | --- | --- | --- |
| O[C@@H]1[C@H](O)[C@@H]2C[C@@H]2[C@H]1n1cnc2c(NCC(c3ccccc3)c3ccccc3)nc(C#Cc3ccccc3)nc21 | SLC6A2 | ligand displacement, radioligand |  | Ki | 5.78 µM |
| Nc1ncnc2c1ncn2[C@@H]1O[C@H](COP(=O)(O)OP(=O)(O)OP(=O)(O)OP(=O)(O)OP(=O)(O)OC[C@H]2O[C@@H](n3cnc4c(N)ncnc43)[C@H](O)[C@@H]2O)[C@@H](O)[C@H]1O | adk (Escherichia coli, UniProt P69441) | binding, ITC |  | Kd | 0.354 µM |
| Nc1ncnc2c1ncn2[C@@H]1O[C@H](COP(=O)(O)OP(=O)(O)OP(=O)(O)O)[C@@H](O)[C@H]1O | dnaA (Escherichia coli, UniProt P03004, V303M) | binding |  | Kd | 0.08 µM |
| COc1cccc(C2c3c(ncn(-c4ccc(NC(C)=O)cc4)c3=N)Oc3ccc4ccccc4c32)c1 (stereo not drawn) | NPSR1 | cAMP, antagonist, TR-FRET |  | IC50 | 19.4 µM |
| CCCCN1CCC(COC(=O)c2ccc(N)c(OCF)c2)CC1 | Muscarinic acetylcholine receptor M5 (CHRM5, Homo sapiens, UniProt P08912) | cell-free assay, radioligand |  | Ki | > 10 µM |
| COc1cccc(C2c3c(ncn(-c4ccccc4Cl)c3=N)Oc3ccc4ccccc4c32)c1 (stereo not drawn) | NPSR1 | calcium signal, antagonist |  | IC50 | 5.51 µM |
| Cc1cccc(Nc2ccccc2C(=O)O)c1C | NQO2 | enzyme activity, inhibitor, absorbance |  | Ki | > 500 µM |
| CCOC(=O)[C@@]12C[C@@H]1[C@@H](n1ccc3c(NCCc4ccccc4)nc(C#Cc4ccccc4)nc31)[C@H](O)[C@@H]2O | SLC6A2 | ligand displacement, radioligand |  | Ki | 2.82 µM |
| COc1cccc(C2c3c(ncn(-c4ccc(C#N)cc4)c3=N)Oc3ccc4ccccc4c32)c1 (stereo not drawn) | NPSR1 | cAMP, antagonist, TR-FRET |  | IC50 | 5.52 µM |
| CC(C)C1=Cc2ccc3c(c2C(=O)C1=O)CCCC3(C)C | Cholinesterase (BCHE, Homo sapiens, UniProt P06276) | enzyme activity, inhibitor |  | Ki | > 100 µM |
| O=C(O)Cc1ccccc1Nc1c(Cl)cccc1Cl | NQO2 | enzyme activity, inhibitor |  | Ki | > 1000 µM |
| CC(C)[C@@H](CC[C@@H](C)[C@H]1CC[C@H]2[C@@H]3[C@H](O)C[C@H]4C[C@@H](NCCCNCCCCNCCCN)CC[C@]4(C)[C@H]3CC[C@]12C)OS(=O)(=O)O | Tyrosine-protein phosphatase non-receptor type 12 (PTPN12, Homo sapiens, UniProt Q05209) | enzyme activity, inhibitor |  | Ki | 40 µM |
| O=C(NCc1ccccc1)Nc1ncnc2c1C(c1ccccc1)c1c(ccc3ccccc13)O2 (stereo not drawn) | NPSR1 | calcium signal, antagonist |  | IC50 | > 30 µM |
| NC(=O)N1c2ccccc2C=Cc2ccccc21 | NQO2 | enzyme activity, inhibitor, absorbance |  | Ki | > 500 µM |
| COc1ccc(-c2nsc(NC(=O)[C@@H]3C[C@H]3C)c2C)cc1 | Metabotropic glutamate receptor 3 (GRM3, Homo sapiens, UniProt Q14832) | calcium signal, agonist |  | EC50 | > 25 µM |
| CCOC(=O)c1ccc(-n2cnc3c(c2=N)C(c2cccc(OC)c2)c2c(ccc4ccccc24)O3)cc1 (stereo not drawn) | NPSR1 | cAMP, antagonist, TR-FRET |  | IC50 | 15.4 µM |
| Cc1cnc(-c2ccc(-c3ccc(NC(=O)Nc4c(F)cc(F)cc4F)cc3F)c3c2C(=O)NC3)[nH]1 | Tyrosine-protein kinase Fgr (FGR, Homo sapiens, UniProt P09769) | binding, competition with immobilised ligand |  | Kd | 0.083 µM |
| CC(C)C[C@H](NC(=O)[C@H](Cc1c[nH]cn1)NC(=O)[C@H](CCCNC(=N)N)NC(=O)[C@H](CCCNC(=N)N)NC(=O)[C@@H](NC(=O)CNC(=O)[C@H](Cc1c[nH]cn1)NC(=O)[C@@H]1CCCN1C(=O)[C@H](CO)NC(=O)[C@@H]1CCCN1)[C@@H](C)O)C(=O)N1CCC[C@H]1C(=O)N[C@@H](CO)C(=O)N1CCC[C@H]1C(=O)N1CCC[C@H]1C(=O)O | Growth factor receptor-bound protein 2 (GRB2, Homo sapiens, UniProt P62993) | binding, NMR | pH 7.6 | Kd | 400 µM |
| COc1cccc(C2c3c(ncn(-c4ccncc4)c3=N)Oc3ccc4ccccc4c32)c1 (stereo not drawn) | NPSR1 | calcium signal, antagonist |  | IC50 | 4.38 µM |
| CCCC[C@H](NC(=O)[C@H](CO)NC(=O)[C@H](Cc1ccc(O)cc1)NC(=O)[C@H](CO)NC(C)=O)C(=O)N[C@@H](CCC(=O)O)C(=O)N[C@@H](Cc1c[nH]cn1)C(=O)N[C@@H](C)C(=O)N[C@@H](CCCNC(=N)N)C(=O)N[C@@H](Cc1c[nH]c2ccccc12)C(=O)NCC(=O)N[C@@H](CCCCN)C(=O)N1CCC[C@H]1C(=O)N[C@H](C(=O)NCC(=O)N[C@@H](CCCCN)C(=O)N[C@@H](CCCCN)C(=O)N[C@@H](CCCNC(=N)N)C(N)=O)C(C)C | MC4R | ligand displacement in cells, radioligand |  | Ki | > 1 µM |
| N=c1c2c(ncn1CCc1ccccc1)Oc1ccc3ccccc3c1C2c1ccccc1 (stereo not drawn) | NPSR1 | cAMP, antagonist, TR-FRET |  | IC50 | 4.87 µM |
| CCOC(=O)c1ccccc1 | Or67a (Drosophila melanogaster, UniProt Q9VT08) | binding, MST |  | Kd | ~0.5 µM |
| COc1cccc(C2c3c(ncn(-c4cccc(C)c4)c3=N)Oc3ccc4ccccc4c32)c1 (stereo not drawn) | NPSR1 | cAMP, antagonist, TR-FRET |  | IC50 | 12.2 µM |
| CC[C@H](C)[C@H](NC(=O)CN)C(=O)N[C@H](C(=O)N[C@@H](CC(N)=O)C(=O)N[C@H](C(=O)N[C@@H](CC(C)C)C(=O)N[C@@H](CCC(N)=O)C(=O)N[C@@H](CCCCN)C(=O)N[C@@H](Cc1ccc(O)cc1)C(=O)N[C@@H](Cc1ccc(O)cc1)C(=O)N[C@@H](CO)C(=O)N[C@@H](CCCNC(=N)N)C(=O)N[C@H](C(=O)N[C@@H](CCCNC(=N)N)C(=O)NCC(=O)NCC(=O)N[C@@H](CCCNC(=N)N)C(=O)N[C@H]1CSSC[C@@H](C(=O)N[C@@H](CO)C(=O)N[C@H](C(=O)N[C@@H](CCCNC(=N)N)C(=O)NCC(=O)N[C@@H](CCCNC(=N)N)C(=O)N[C@@H](CCCCN)C(=O)N[C@@H](CO)C(=O)N[C@@H](CO)C(=O)N[C@@H](CCCNC(=N)N)C(=O)N[C@@H](CCCNC(=N)N)C(=O)N[C@@H](CCCCN)C(=O)N[C@@H](CCCCN)C(N)=O)[C@@H](C)O)NC(=O)[C@H](CCCCN)NC(=O)CNC(=O)[C@H]([C@@H](C)CC)NC(=O)[C@H](CCC(N)=O)NC(=O)[C@H](CCC(=O)O)NC(=O)[C@H](CCC(=O)O)NC(=O)[C@H](CCCCN)NC(=O)[C@@H]2CCCN2C(=O)[C@H](CC(C)C)NC(=O)[C@H](CO)NC(=O)[C@H](CO)NC(=O)[C@H](CC(C)C)NC(=O)[C@H](C(C)C)NC(=O)[C@H](C)NC1=O)C(C)C)[C@@H](C)O)[C@@H](C)CC | MC4R | ligand displacement in cells |  | Ki | 0.567 µM |
